What was measured:
HL-60 [1] = assay: Cytotoxicity against human HL60 cells at 10 uM after 72 hrs by MTT assay; type: functional
In short: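 MTT was added for 4 h at 37 °C, followed by extraction buffer (10% SDS, 5% isobutanol, 0.01 M HCl) overnight at 37 °C. Absorbance was read at 570 nm, with etoposide as positive control.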

HL-60 [2] = assay: Cytotoxicity against human HL60 cells after 72 hrs by MTT assay; type: functional, cell-based; conditions: HL-60, 72 h
In short: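 HL-60 human leukemia cells were plated in 96-well plates and exposed in triplicate to graded concentrations for 72 h. MTT was added for 4 h at 37 °C, then extraction buffer (10% SDS, 5% isobutanol, 0.01 M HCl) overnight at 37 °C. Absorbance was read at 570 nm.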

SMILES	Activity (HL-60 [1])	IC50 (HL-60 [2])
CC(=O)O[C@@H]1[C@H]2[C@@H](OC(=O)c3ccccc3)[C@H](OC(=O)c3ccccc3)[C@]3(C)[C@@H](OC(=O)c4ccccc4)CC[C@@H](C)[C@@]13OC2(C)C	<50%	–
CC(=O)O[C@@H]1[C@H]2[C@@H](O)[C@@H](OC(=O)c3ccccc3)[C@]3(C)[C@@H](O)CC[C@@H](C)[C@@]13OC2(C)C	<50%	–
CC(=O)O[C@@H]1[C@H]2[C@@H](O)[C@@H](OC(=O)c3ccccc3)[C@]3(C)[C@@H](OC/C=C/c4ccccc4)CC[C@@H](C)[C@@]13OC2(C)C	–	8.3 µM
CC(=O)O[C@H]1CC[C@@H](C)[C@]23OC(C)(C)[C@H](C[C@H](OC(=O)c4ccccc4)[C@]12C)[C@H]3O	<50%	–
CCCC(=O)O[C@@H]1[C@@H]2[C@@H](OC(C)=O)[C@]3(OC2(C)C)[C@H](C)CC[C@H](OC(=O)c2ccccc2)[C@@]3(C)[C@@H]1OC(=O)c1ccccc1	–	5.3 µM
CC(=O)O[C@@H]1[C@@H]2[C@@H](OC(C)=O)[C@]3(OC2(C)C)[C@H](C)CC[C@H](OC(C)=O)[C@@]3(C)[C@H]1OC(=O)c1ccccc1	–	6.8 µM
CC(=O)O[C@H]1C[C@@H](C)[C@@]23C[C@@H](C[C@H](OC(C)=O)[C@]2(C)[C@H]1OC/C=C/c1ccccc1)C(C)(C)O3	–	3.3 µM
CC(=O)O[C@@H]1[C@@H]2[C@@H](OC(C)=O)[C@]3(OC2(C)C)[C@H](C)CC[C@H](O)[C@@]3(C)[C@@H]1OC(=O)c1ccccc1	<50%	–
CC(=O)O[C@@H]1[C@H]2C[C@H](OC/C=C/c3ccccc3)[C@]3(C)[C@@H](OC(C)=O)[C@@H](OC(=O)c4ccccc4)C[C@@H](C)[C@@]13OC2(C)C	<50%	–
CC(=O)O[C@@H]1[C@@H]2[C@@H](OC(C)=O)[C@]3(OC2(C)C)[C@H](C)CC[C@H](OC(=O)c2ccccc2)[C@@]3(C)[C@@H]1OC(=O)c1ccccc1	<50%	–
CC(=O)O[C@H]1C[C@@H]2[C@@H](OC(=O)c3ccccc3)[C@]3(OC2(C)C)[C@H](C)CC[C@H](OC(=O)c2ccccc2)[C@@]13C	–	2.8 µM
CC(=O)O[C@@H]1[C@H]2C[C@H](OC/C=C/c3ccccc3)[C@]3(C)[C@@H](OC(C)=O)[C@@H](O)C[C@@H](C)[C@@]13OC2(C)C	<50%	–
CC(=O)O[C@H]1C[C@](C)(O)[C@@]23C[C@@H](C[C@H](OC(=O)/C=C/c4ccccc4)[C@]2(C)[C@H]1OC(C)=O)C(C)(C)O3	<50%	–
CC(=O)O[C@H]1CC[C@@H](CO)[C@]23OC(C)(C)[C@H](C[C@H](OC(=O)c4ccccc4)[C@]12C)[C@H]3OC(=O)c1ccccc1	<50%	–
C[C@@H]1CC[C@H](OC(=O)c2ccccc2)[C@@]2(C)[C@H](OC(=O)c3ccccc3)[C@H](OC(=O)c3ccccc3)[C@@H]3[C@@H](O)[C@]12OC3(C)C	<50%	–
